# High-throughput results from PubChem.
# An excerpt weighted towards active compounds, which were near 2.1% of everything screened.
# Cneo AK release = Cryptococcus neoformans cell lysis inducers, primary screen, AK release luminescence, single concentration. C. neoformans lysis, adenylate kinase release luminescence, 4 h; normalised: neutral wells 0, clomiphene wells 100. lysis activity, % at 15 µM. 360,000 tested, 0.2% active. AID 651654, 2012;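 active = mean lysis activity across replicates of at least 80%, whatever share of replicates individually reach that level; inactive = mean lysis activity below 80%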
#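 Test system: log-phase Cryptococcus neoformans yeast cells; Quantity: yeast cell density of 5 × 10^6 cells/mL; Buffer or medium: YPD; Doses: single compound concentration per well; Timing: 4 h at 37 °C static, read 1 h later; Measured by: AK luminescence; Read-out basis: lysis from increased AK signal; Control set: Clomiphene as positive control.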
# Statin myotox sup = suppressors of statin myotoxicity in C2C12 myotubes, primary screen, cell-based, single point, plate reader | C2C12 myotubes + simvastatin, ATP luminescence, 48 h; scaled: DMSO 0, geranylgeraniol control 100 | AID 602340, 2012 | rescue of ATP level, % at 7.49 µM | 330,000 tested, 0.78% active;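 active = mean ATP rescue above about 67%, or every replicate alone reaching that limit, limit read from the data, passing the limit was not always enough; inconclusive = no clear call, values can overlap the other calls; inactive = mean under the limit and some replicate under it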;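 also: myotubes were challenged with 10 µM simvastatin during compound exposure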
# Xi reactivation = activators of inactive X chromosome reactivation, primary screen, imaging, XiGFP fibroblasts, GFP high-content imaging, set 2; 360,000 tested, 0.055% active; activation, % at 7.58 µM; XiGFP mouse fibroblasts, % GFP-positive cells imaging, 3 d; cells co-treated with 5-aza-dC sensitizer; scaled so ellipticine positive control = 100%; AID 743238, 2013;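 active = mean normalized replicate activation at least 10% and every replicate at or above 10%; inconclusive = only one of the two criteria met; inactive = mean below 10% and not all replicates reach 10%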;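 also: 0% = median of on-plate neutral control wells and 100% = ellipticine 6 µM median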
#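 Material: XiGFP fibroblasts, SV40-immortalized. Buffer or medium: DMEM plus 5-aza-dC sensitizer. Compound: single concentration per compound, delivered by pin transfer. Times: 3 days compound exposure. Controls: ellipticine 6 µM.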
# DENV2 CPE rescue = inhibitors of DENV2 cytopathic effect, primary screen, cell-based, plate reader, single concentration; DENV2-infected cells, cytopathic effect rescue; CPE inhibition, % at 9.99 µM; 350,000 tested, 1.7% active; AID 651640, 2012; in the data active = CPE inhibition above about 20%, passing the limit was not always enough; inconclusive = no clear call, values can overlap the other calls; tested in BHK-21 cells;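 also: 0% = median of neutral control wells and 100% = median of positive control wells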
# An asterisk follows results filed as active; ? = inconclusive; . = no result given; ! = not confirmed by another sample.
SMILES,Cneo AK release,Statin myotox sup,Xi reactivation,DENV2 CPE rescue
CN1CCN(C(=O)C[C@@H]2C[C@H]3c4cc(NC(=O)Nc5ccc(C(F)(F)F)cc5)ccc4O[C@H]3[C@@H](CO)O2)CC1,9,-4,0,5
O=C(c1cnc2n(c1=O)CCS2)N1CCN(C(c2ccccc2)c2ccc(Cl)cc2)CC1 (stereo unspecified),-6,76*,.,.
CCOC(=O)c1sc(NC(=O)c2c(C)nn(Cc3ccccc3)c2C)cc1C,-1,102*,.,.
CCCC(=O)OCCNc1cc(Sc2nccn2C)c2nonc2c1[N+](=O)[O-],.,-262,23*,.
C[C@H]1CN([C@@H](C)CO)C(=O)Cc2cc(NS(=O)(=O)c3ccc(F)cc3)ccc2O[C@@H]1CN(C)C(=O)Nc1cccc2ccccc12,-3,17,-1,-6
COc1ccc(CN2CCC[C@]3(N[C@H](c4ccc(OC)cc4)[C@@H]4C(=O)N(C)C(=O)[C@@H]43)C2=O)cc1,-1,6,0,27*
C[C@H]1CN([C@@H](C)CO)C(=O)c2cc(NC(=O)C3CC3)ccc2O[C@H]1CN(C)Cc1ccc(-c2ccccc2)cc1,4,2,0,1
COC(=O)C(Cc1csc2ccc(Cl)cc12)NC(=O)c1ccc(Cl)cc1 (stereo unspecified),.,10,0,96*
CC(NCC(O)COc1ccc2ccccc2c1)c1ccccc1 (stereo unspecified),1,9,0,9
C[C@H](CO)N1C[C@H](C)[C@@H](CN(C)Cc2ccc(C(=O)Nc3ccccc3N)cc2)Oc2c(NC(=O)Nc3ccccc3)cccc2C1=O,1,35,-1,0
C[C@H](CO)N1C[C@H](C)[C@H](CN(C)Cc2ccc3c(c2)OCO3)Oc2c(NC(=O)Nc3ccc4c(c3)OCO4)cccc2C1=O,0,15,0,-6
CC(C)(C)C(=O)Nc1ccccc1N1CCN(C(=O)c2ccc(Cl)cc2)CC1,3,127*,.,.
COCCN=C1Sc2nc3c(C)cccc3cc2CN1Cc1ccco1,-2,114*,.,.
COCC#Cc1cnc2c(c1)C(=O)N([C@@H](C)CO)C[C@@H](C)[C@H](CN(C)C(=O)C1CC1)O2,18,17,-1,1
O=C(C[C@@H]1CC[C@@H]2[C@H](COC[C@H](O)CN2C(=O)Nc2ccc(Cl)c(Cl)c2)O1)NCc1ccc(Cl)c(Cl)c1,-7,-13,0,44*
COc1ccc(CN(C)C[C@@H]2Oc3ccc(NC(=O)C4CC4)cc3C(=O)N([C@H](C)CO)C[C@H]2C)cc1,106*,7,0,.
CO[C@H]1CN(C)C(=O)c2ccc(NC(=O)c3cccc(F)c3)cc2OC[C@H](C)NC[C@@H]1C,-6,-10,1,2
CCCN1CCC(=O)N([C@H](COc2ccccc2)c2ccccc2)CC1,-3,9,0,-2
C[C@H]1CN([C@@H](C)CO)C(=O)c2cccc(NS(C)(=O)=O)c2O[C@@H]1CN(C)Cc1ccc(-c2ccccc2)cc1,111*,43,0,-7
O=C(CCOc1ccccc1)N1CCN(S(=O)(=O)c2cccs2)CC1,-1,78*,.,.
Cc1ccc(S(=O)(=O)Nc2ccc3c(c2)C(=O)N([C@@H](C)CO)C[C@@H](C)[C@@H](CN(C)Cc2ccccc2)OCCCC[C@@H](C)O3)cc1,57,.,0,-27
CC(C)NC(=O)N(C)C[C@H]1Oc2c(NS(=O)(=O)c3ccc(Cl)cc3)cccc2C(=O)N([C@@H](C)CO)C[C@@H]1C,105*,-16,-1,4
CC(C)NC(=O)Nc1ccc2c(c1)C(=O)N(C)[C@@H]1CC[C@H](CC(=O)NCC3CCCCC3)O[C@H]1CO2,39,-3,0,-6
CCc1cc(Cn2nc(-c3ccccc3)cc2C(=O)NCc2ccc(C)cc2)on1,3,11,0,111*
CC(C)c1ccc(NC(=O)N2CCc3ccccc3C2)cc1,.,.,0,-9
SMILES,Cneo AK release,Statin myotox sup,Xi reactivation,DENV2 CPE rescue
C[C@H](CO)N1C[C@H](C)[C@@H](CN(C)C(=O)Nc2ccc(F)cc2)Oc2ncc(-c3ccc(F)cc3)cc2C1=O,-1,6,0,24*!
COCCNC(=O)C[C@@H]1C[C@H]2c3cc(NC(=O)c4ccc5c(c4)OCO5)ccc3O[C@H]2[C@H](CO)O1,46,2,0,-3
COc1cccc(NC(=O)N(C)C[C@@H]2Oc3ncc(C#Cc4ccc(F)cc4)cc3C(=O)N([C@H](C)CO)C[C@@H]2C)c1,6,8,0,-4
Cc1ccc(S(=O)(=O)N[C@@H]2C=C[C@@H](CC(=O)N3CCc4ccccc4C3)O[C@@H]2CO)cc1,-4,-7,0,28*
C[C@H]1CN([C@@H](C)CO)C(=O)Cc2cc(NS(=O)(=O)c3cn(C)cn3)ccc2O[C@H]1CN(C)C(=O)Nc1ccc2c(c1)OCO2,2,-17,0,-7
Cc1noc(C)c1NC(=O)N(C)C[C@H]1OCCCC[C@H](C)Oc2ccc(NC(=O)NC(C)C)cc2C(=O)N([C@H](C)CO)C[C@@H]1C,-6,.,0,102*
O=C(CSc1ncn(-c2ccccc2)n1)Nc1ccc2c(c1)OCCO2,3,101*,.,.
N#Cc1cccc(-c2ccc(C3[C@H]4CNC[C@@H]3N4C(=O)Nc3ccccc3F)cc2)c1 (stereo partly specified),.,.,0,5
Cc1ccc(-n2cnc3cc(NCc4cccs4)ccc32)cc1,6,-7,.,.
C[C@H](NC(=O)C[C@H]1CC[C@@H]2[C@H](COC[C@@H](O)CN2C(=O)Nc2cc(Cl)cc(Cl)c2)O1)c1ccccc1,4,-25,0,-1
CCCN1[C@@H]2c3ccc(-c4ccccc4F)c(=O)n3C[C@@H]2[C@@H](CO)[C@@H]1C(=O)NC1CCC1,1,33,1,-2
O=C(C[C@H]1CC[C@H]2[C@@H](COC[C@@H](O)CN2S(=O)(=O)c2ccc(Oc3ccccc3)cc2)O1)NC1CCC1,86*,6,0,1
